From PubChem
HCT116 bCat-KO: primary screen for growth suppressors in beta-catenin knockout HCT116 cells (colon tumor, human) | HCT116 beta-catenin knockout viability, CellTiter-Glo, 60 h; active compounds read low | viability, % at 10 µM | 140,000 compounds, 1.5% hits | AID 818, 2007;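 active means viability at or under a set limit, the compound median less 4 SD, cut at about 6% in these data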;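 further: 0% = Hyamine 1622 control at 20 µM and 100% = untreated cell control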
Lung fibro prol: antiproliferative effect on LL 47 fibroblasts – human, LL 47 cells, CellTiter-Glo luminescence, primary screen. 85,000 compounds, 1.1% hits. AID 719, 2007. viability, % at 10 µM. LL 47 human lung fibroblast viability, ATP luminescence; active compounds read low;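 active means viability at or below 50% in the single dose screen; inactive means viability above 50%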;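 further: compound exposure lasted 72 h before the ATP readout; 100% = median luminescence of untreated cell-only wells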
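Signal: luminescent ATP detection, CellTiter-Glo; assay system: LL 47 human lung fibroblasts; input: 1,150 cells/well; incubation: overnight cell rest, 72 h compound treatment at 37 °C; measure: % viability versus median cells-only luminescence; medium: IMEM growth medium with 15% fetal bovine serum; dosing: compound addition at 0.1% DMSO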
H69AR growth 86K: proliferation blockers of H69AR lung cancer cells, primary screen, cell-based, human, 86K library | 85,000 compounds, 6% hits | H69AR lung tumor viability, ATP luminescence, 72 h; active compounds read low | viability, % at 10 µM;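 active means viability at or below 40%; inactive means viability above 40%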;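 further: multidrug resistant small cell line overexpressing MRP-1 efflux transporter; 100% = mean luminescence of untreated control wells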
PTEN del growth: growth suppression of PTEN-null HCT116, primary screen, cell-based, CellTiter-Glo; HCT116 PTEN-null viability, 60 h; active compounds read low; viability, % at 10 µM; 140,000 compounds, 1.2% hits;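 active means viability at or below a set limit, 4 SD under the median of all tested compounds, cut at about 3.7% in these data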;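 further: PTEN knockout HCT116 line with beta catenin targeted HCT116 as companion control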
Candida biofilm: clotrimazole potentiators killing Candida biofilms, primary screen, with clotrimazole, Alamar Blue; C. albicans biofilm + clotrimazole; inhibition, % at 6 µM; 85,000 compounds, 0.14% hits; AID 834, 2007;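 active means inhibition above 20%; inactive means inhibition below 20%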;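 further: preformed 24 hr biofilms exposed to compound for 48 hr; 0% = biofilm without compound and 100% = blank killed by clotrimazole plus chlorhexidine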
HUVEC inhibit: inhibitors of HUVEC proliferation, primary screen, cell-based, 384-well; CellTiter-Glo luminescence, 72 h; active compounds read low; viability, % at 10 µM (by protocol); 86,000 compounds, 1.1% hits;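 active means viability at or below 30%; inactive means viability above 30%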;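 further: 100% = median luminescence of DMSO-only cell control wells on each plate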
* marks the source's active call; other numbers are inactive results; / = no result shown. The sample as a whole holds a higher share of hits than the screen did.

SMILES	HCT116 bCat-KO	Lung fibro prol	H69AR growth 86K	PTEN del growth	Candida biofilm	HUVEC inhibit
CC(=O)OCCCNc1cc(SCc2ccco2)c2nonc2c1[N+](=O)[O-]	2.3*	/	/	3.5*	/	/
CC(C)C1O/C(=N/C(=O)Nc2ccc(Cl)c(Cl)c2)NC1=O (stereo not given)	72.5	88.4	11.5*	57.8	0.8	55.0
CCN1CCN(c2cc(-c3ccccc3)nc3cc(-c4cccc(F)c4)nn23)CC1	1.2*	89.9	40.7	1.4*	4.9	21.9*
O=[N+]([O-])c1ccc(Sc2nccn2Cc2ccccc2)c([N+](=O)[O-])c1	4.8*	/	/	4.8	/	/
CCOC(=O)/C=C(\C)Sc1cc(=O)oc2ccccc12	9.5	86.4	12.5*	7.4	10.8	49.2
CC(C)OCCCNc1ncnc2c1cnn2-c1ccccc1	91.2	109.5	61.1	87.9	2.1	95.6
N#CCCN1CCN(Cc2cc(-c3ccccc3)ccc2O)CC1	83.6	97.8	81.1	87.3	3.0	95.2
COc1ccc(C(=O)N/N=C/c2cccc3cccnc23)cc1	4.9*	/	/	5.6	/	/
Cc1ccc2[nH]c(=O)c(CN(Cc3ccco3)C(=O)c3ccncc3)cc2c1	28.2	83.0	23.1*	23.8	2.0	57.7
CNc1ncc(Cc2ccccc2)s1	85.0	/	/	91.8	/	/
Cc1ccccc1-c1nc(-c2ccc(NC(=O)c3ccc4c(c3)OCO4)cc2)no1	12.1	20.4*	28.1*	7.4	1.5	38.5
CC(C)CNC(=O)C1CCN(c2ccc(S(=O)(=O)N3CCOCC3)cc2Cl)CC1	92.4	94.6	91.9	85.8	12.1	97.0
Cc1occc1C(=O)Nc1sc2c(c1C(N)=O)CCC(C(C)(C)C)C2 (stereo not given)	96.1	93.1	82.0	84.8	-5.1	86.0
CCCCn1c(SCC(=O)N2c3ccccc3CCc3ccccc32)nc2c1c(=O)n(C)c(=O)n2C	74.3	90.3	99.2	69.1	2.8	84.3
O=C(NCCC1=CCCCC1)c1ccc(=O)oc1	97.6	101.5	48.4	95.2	1.4	108.1
C=CCn1c(SCC(=O)Nc2ccc(C(=O)OCC)cc2)nnc1-c1sc(N)nc1C	78.9	101.3	39.5*	88.3	4.5	98.8
CCc1nn(-c2cc(Cl)ccc2OC)c2c1C(=O)CCC2	66.8	85.6	22.2*	66.8	5.5	76.5
CCOc1ccc(C2c3c(oc4ccccc4c3=O)C(=O)N2c2ccccn2)cc1OC (stereo not given)	/	94.8	82.2	/	1.4	105.2
COc1ccc(CC(=O)NCc2cccs2)cc1	66.9	92.6	30.4*	72.3	5.5	70.5
O=C(OCCN1C(=O)c2cccc3c(N4CCOCC4)ccc(c23)C1=O)c1ccccc1Cl	5.3*	/	/	5.3	/	/
CCOc1cc(C#N)c(NC(=O)c2ccco2)cc1OCC	33.1	80.4	30.6*	33.2	5.2	56.8
CCOC(=O)C(NC(=O)Nc1ccc(C(N)=O)cc1)(c1ccccc1)C(F)(F)F (stereo not given)	91.2	/	/	86.8	/	/
COc1cc(C(=O)NCc2ccc(-c3nc4ccccc4o3)cc2)cc(OC)c1OC	69.3	44.9*	64.5	61.9	1.2	37.9
O=C1C(C2=C(O)c3ccccc3C2=O)=Nc2ccccc21	7.6	/	/	2.8*	/	/
C=C(C)COc1ccc(-c2[nH]ncc2Oc2cccc(OC)c2)c(O)c1	16.8	54.7	1.3*	23.7	5.1	5.2*
SMILES	HCT116 bCat-KO	Lung fibro prol	H69AR growth 86K	PTEN del growth	Candida biofilm	HUVEC inhibit
Cc1nc(NCc2ccco2)[nH]c(=O)c1CCC(C)C	96.4	89.6	108.5	88.4	6.1	92.7
COc1ccc(S(=O)(=O)N2Cc3ccccc3CC2C(=O)Nc2nccs2)cc1 (stereo not given)	86.1	93.0	70.6	91.0	2.3	91.0
CCOc1ccc2nc(N3C(=O)/C(=C/c4ccc(Cl)cc4)NC3=S)sc2c1	48.6	/	/	35.2	/	/
Fc1ccc(Br)cc1C1C=C(c2ccc(Br)cc2)Nc2ncnn21 (stereo not given)	38.5	60.2	18.0*	30.6	-2.2	63.1
CCCCN=CC1=C(O)C(C(=O)OC)C(C)(C)CC1=O (stereo not given)	92.7	99.0	99.2	92.8	5.2	94.6
Cc1cccc(Cn2cnc3c(nnn3Cc3ccccc3F)c2=O)c1	82.8	101.6	96.1	79.0	3.8	101.2
Cc1ccc(S(=O)(=O)N2CCC(n3nnc4cc(C)ccc43)CC2)cc1	92.9	88.7	87.7	91.9	6.9	84.1
CC(C)C(=O)N1CCN(c2ccc([N+](=O)[O-])c(NC(C)c3ccccc3)c2)CC1 (stereo not given)	80.4	/	/	63.9	/	/
O=C(OCc1ccc(F)cc1)c1ccc2c(c1)-c1ccccc1C2=O	104.0	/	/	98.1	/	/
CCCCC[n+]1ccn(C2=C([O-])c3ccccc3C(=O)/C2=N\S(=O)(=O)c2ccccc2)c1	3.3*	76.0	25.2*	5.0	-1.8	10.6*
CCOc1ccc(NS(=O)(=O)c2ccc(NS(=O)(=O)c3ccccc3)cc2)cc1	90.2	92.6	62.7	92.9	-0.1	83.5
COc1ccc(-c2cn3c(C)c(C(=O)Nc4cccc(NC(C)=O)c4)sc3n2)cc1	51.9	88.0	26.4*	65.7	8.2	23.4*
COc1ccccc1NC(=O)c1ccc(-c2ccccc2F)o1	82.6	90.7	52.7	84.0	5.1	75.1
O=C(CC1(O)C(=O)N(Cc2ccc3c(c2)OCO3)c2ccccc21)c1ccccc1 (stereo not given)	15.1	/	13.7*	12.8	8.4	84.4
O=C(c1cc(-c2ccncc2)nc2ccccc12)N1CCN(c2ccccn2)CC1	26.2	59.6	19.4*	19.8	1.5	50.8
COc1ccc(-c2nn(-c3ccccc3)cc2/C=N/N2C(=O)CSC2=S)cc1	99.5	58.7	59.8	91.0	8.9	4.0*
COC(=O)NC1CCC(NC(=O)OC)CC1 (stereo not given)	93.3	/	/	95.4	/	/
CCOc1ccc(OCC)c(-c2c(=O)n(OCc3ccccc3Br)c3ccccc3[n+]2[O-])c1	81.8	/	/	84.9	/	/
O=C(CCNC(=O)Cn1ccc2ccccc2c1=O)NCCc1ccc(Cl)cc1	92.5	/	/	91.0	/	/
Cc1cc2cc(CN(Cc3ccc4c(c3)OCO4)Cc3nnnn3C3CCCC3)c(=O)[nH]c2cc1C	71.7	96.0	67.5	71.1	0.1	65.6
CCCc1nn(C(=O)c2ccccc2)c2c1C(=O)CC(C)(C)C2	101.1	101.2	91.1	90.1	8.1	93.4
COc1ccc(-c2c(C#N)c(SCC(=O)Nc3ccccc3)nc3c2CCCC3)cc1	/	100.9	98.0	/	6.1	109.7
O=C(NNC(=O)c1cc([N+](=O)[O-])ccc1Cl)c1cccs1	82.2	/	/	81.3	/	/
